ChEMBL document CHEMBL4732237, “Discovery of 4-alkoxy-2-aryl-6,7-dimethoxyquinolines as a new class of topoisomerase I inhibitors endowed with potent in vitro anticancer activity” (2021)

tested on: UACC-257; assay: Growth inhibition of human UACC-257 cells at 10 uM incubated for 48 hrs by sulforhodamine B assay relative to control; format: functional; conditions: read-out: GI
Outline: (§1)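 NCI one-dose screen across a 59-line panel. Cells were grown in RPMI 1640 with 5% FBS and 2 mM L-glutamine, plated and pre-incubated 24 h, then exposed to drug for 48 h at 37 °C, 5% CO2. Adherent cells were fixed with cold TCA (10% final), stained with 0.4% SRB in 1% acetic acid and read at 515 nm. Result is percent growth relative to no-drug control and time-zero cell count.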

| SMILES | inhibition of growth at 10 µM [%] |
| --- | --- |
| COc1cc2nc(-c3cccs3)cc(OCCCN3CCC(O)CC3)c2cc1OC | 20 |

tested on: NCI-H522; assay: Growth inhibition of human NCI-H522 cells at 10 uM incubated for 48 hrs by sulforhodamine B assay relative to control; format: functional; conditions: read-out: GI
Outline: (§2)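 NCI one-dose screen. Cells grown in RPMI 1640 with 5% FBS and 2 mM L-glutamine, plated and incubated 24 h at 37 °C, 5% CO2. DMSO-dissolved drug added, then 48 h further incubation. Adherent cells fixed with cold TCA, suspension cells fixed after settling. Stained with 0.4% SRB, absorbance read at 515 nm. Reported as percent growth relative to no-drug control and time-zero cell number.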

| SMILES | inhibition of growth at 10 µM [%] |
| --- | --- |
| COc1cc2nc(-c3cccs3)cc(OCCCN3CCC(O)CC3)c2cc1OC | 20 |

tested on: MDA-MB-435; assay: Growth inhibition of human MDA-MB-435 cells at 10 uM incubated for 48 hrs by sulforhodamine B assay relative to control; format: functional; conditions: read-out: GI
Outline: (§3)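 NCI-60 single-dose screen. Cells were grown in RPMI 1640 with 5% FBS and 2 mM L-glutamine and plated 24 h before drug addition. Compound was added at one concentration in DMSO-derived medium and incubated for 48 h at 37 °C in 5% CO2. Read-out was SRB protein stain at 515 nm. Result is percent growth versus the no-drug control and the time-zero cell count; values below 0 indicate lethality.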

| SMILES | inhibition of growth at 10 µM [%] |
| --- | --- |
| COc1cc2nc(-c3cccs3)cc(OCCCN3CCC(O)CC3)c2cc1OC | 20 |

tested on: NCI-H460; assay: Growth inhibition of human NCI-H460 cells at 10 uM incubated for 48 hrs by sulforhodamine B assay relative to control; format: functional; conditions: read-out: GI; outline: as §2

| SMILES | inhibition of growth at 10 µM [%] |
| --- | --- |
| COc1cc2nc(-c3cccs3)cc(OCCCN3CCC(O)CC3)c2cc1OC | 20 |

tested on: SW-620; assay: Growth inhibition of human SW-620 cells at 10 uM incubated for 48 hrs by sulforhodamine B assay relative to control; format: functional; conditions: read-out: GI; outline: as §1

| SMILES | inhibition of growth at 10 µM [%] |
| --- | --- |
| COc1cc2nc(-c3cccs3)cc(OCCCN3CCC(O)CC3)c2cc1OC | 20 |

tested on: OVCAR-8; assay: Growth inhibition of human OVCAR-8 cells at 10 uM incubated for 48 hrs by sulforhodamine B assay relative to control; format: functional; conditions: read-out: GI; outline: as §2

| SMILES | inhibition of growth at 10 µM [%] |
| --- | --- |
| COc1cc2nc(-c3cccs3)cc(OCCCN3CCC(O)CC3)c2cc1OC | 20 |

tested on: PC-3; assay: Growth inhibition of human PC-3 cells at 10 uM incubated for 48 hrs by sulforhodamine B assay relative to control; format: functional; conditions: read-out: GI; outline: as §2

| SMILES | inhibition of growth at 10 µM [%] |
| --- | --- |
| COc1cc2nc(-c3cccs3)cc(OCCCN3CCC(O)CC3)c2cc1OC | 20 |

tested on: SR; assay: Growth inhibition of human SR cells at 10 uM incubated for 48 hrs by sulforhodamine B assay relative to control; format: functional; conditions: read-out: GI; outline: as §2

| SMILES | inhibition of growth at 10 µM [%] |
| --- | --- |
| COc1cc2nc(-c3cccs3)cc(OCCCN3CCC(O)CC3)c2cc1OC | 20 |

tested on: KM12; assay: Growth inhibition of human KM12 cells at 10 uM incubated for 48 hrs by sulforhodamine B assay relative to control; format: functional; conditions: read-out: GI; outline: as §3

| SMILES | inhibition of growth at 10 µM [%] |
| --- | --- |
| COc1cc2nc(-c3cccs3)cc(OCCCN3CCC(O)CC3)c2cc1OC | 20 |

tested on: OVCAR-4; assay: Growth inhibition of human OVCAR-4 cells at 10 uM incubated for 48 hrs by sulforhodamine B assay relative to control; format: functional; conditions: read-out: GI; outline: as §2

| SMILES | inhibition of growth at 10 µM [%] |
| --- | --- |
| COc1cc2nc(-c3cccs3)cc(OCCCN3CCC(O)CC3)c2cc1OC | 20 |

tested on: T47D; assay: Growth inhibition of human T47D cells at 10 uM incubated for 48 hrs by sulforhodamine B assay relative to control; format: functional; conditions: read-out: GI; outline: as §1

| SMILES | inhibition of growth at 10 µM [%] |
| --- | --- |
| COc1cc2nc(-c3cccs3)cc(OCCCN3CCC(O)CC3)c2cc1OC | 20 |

tested on: SK-MEL-5; assay: Growth inhibition of human SK-MEL-5 cells at 10 uM incubated for 48 hrs by sulforhodamine B assay relative to control; format: functional; conditions: read-out: GI; outline: as §2

| SMILES | inhibition of growth at 10 µM [%] |
| --- | --- |
| COc1cc2nc(-c3cccs3)cc(OCCCN3CCC(O)CC3)c2cc1OC | 20 |

tested on: OVCAR-5; assay: Growth inhibition of human OVCAR-5 cells at 10 uM incubated for 48 hrs by sulforhodamine B assay relative to control; format: functional; conditions: read-out: GI; outline: as §2

| SMILES | inhibition of growth at 10 µM [%] |
| --- | --- |
| COc1cc2nc(-c3cccs3)cc(OCCCN3CCC(O)CC3)c2cc1OC | 20 |

tested on: NCI-H23; assay: Growth inhibition of human NCI-H23 cells at 10 uM incubated for 48 hrs by sulforhodamine B assay relative to control; format: functional; conditions: read-out: GI; outline: as §2

| SMILES | inhibition of growth at 10 µM [%] |
| --- | --- |
| COc1cc2nc(-c3cccs3)cc(OCCCN3CCC(O)CC3)c2cc1OC | 20 |

tested on: HOP-62; assay: Growth inhibition of human HOP-62 cells at 10 uM incubated for 48 hrs by sulforhodamine B assay relative to control; format: functional; conditions: read-out: GI; outline: as §3

| SMILES | inhibition of growth at 10 µM [%] |
| --- | --- |
| COc1cc2nc(-c3cccs3)cc(OCCCN3CCC(O)CC3)c2cc1OC | 20 |

tested on: Malme-3M; assay: Growth inhibition of human Malme-3M cells at 10 uM incubated for 48 hrs by sulforhodamine B assay relative to control; format: functional; conditions: read-out: GI; outline: as §2

| SMILES | inhibition of growth at 10 µM [%] |
| --- | --- |
| COc1cc2nc(-c3cccs3)cc(OCCCN3CCC(O)CC3)c2cc1OC | 20 |

tested on: SN12C; assay: Growth inhibition of human SN12C cells at 10 uM incubated for 48 hrs by sulforhodamine B assay relative to control; format: functional; conditions: read-out: GI; outline: as §2

| SMILES | inhibition of growth at 10 µM [%] |
| --- | --- |
| COc1cc2nc(-c3cccs3)cc(OCCCN3CCC(O)CC3)c2cc1OC | 20 |

tested on: UACC-62; assay: Growth inhibition of human UACC-62 cells at 10 uM incubated for 48 hrs by sulforhodamine B assay relative to control; format: functional; conditions: read-out: GI; outline: as §1

| SMILES | inhibition of growth at 10 µM [%] |
| --- | --- |
| COc1cc2nc(-c3cccs3)cc(OCCCN3CCC(O)CC3)c2cc1OC | 20 |
